Measurements: ChEMBL document CHEMBL1828581 (J Med Chem, 2011)
Active and inactive are the calls of the source. The calls are words filed in the database; no cut-off is given here.

How the values were obtained:
[1] = Inhibition of beta-hematin formation assessed as equivalents of drug relative to hematin for 50% inhibition at pH 4.5 by BHIA assay; type: functional
Outline: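 β-Hematin formation mediated by 4.5 M acetate, pH 4.5, in a 96-well plate format. Unconverted hematin is dissolved with 5% (v/v) aqueous pyridine at pH 7.5, which leaves β-hematin undissolved. Result expressed as equivalents of compound relative to hematin at 50% inhibition.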

Plasmodium falciparum [2] = assay: Resistance index, ratio of IC50 for chloroquine-resistant Plasmodium falciparum K1 to IC50 for chloroquine-sensitive Plasmodium falciparum D10; type: functional
Outline: (§1)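 Resistance index is the IC50 against the resistant strain divided by the IC50 against D10. Both IC50s come from the lactate dehydrogenase growth assay on asexual blood stages, run by the same serial-dilution protocol.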

Plasmodium falciparum [3] = assay: Antimalarial activity against erythrocyte stages of chloroquine-resistant Plasmodium falciparum K1 infected in human erythrocytes by lactate dehydrogenase assay; type: functional, organism-based
Outline: (§2)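 Asexual blood-stage P. falciparum in continuous culture (modified Trager–Jensen), read out by parasite lactate dehydrogenase. Stocks are 2 mg/mL in DMSO or methanol. […] IC50 comes from nonlinear dose–response fitting.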

Plasmodium falciparum [4] = assay: Antimalarial activity against erythrocyte stages of chloroquine-sensitive Plasmodium falciparum D10 infected in human erythrocytes by lactate dehydrogenase assay; type: functional, organism-based; outline: as §2
[5] = Dissociation constant, pKa of the compound with quinoline heteroaromatic N atom by pH titration method; type: physicochemical
[6] = Dissociation constant, pKa of the compound with basic tertiary amino group by pH titration method; type: physicochemical
CHO = assay: Cytotoxicity against CHO cells by MTT assay; type: cell-based; settings: Cricetulus griseus
Outline: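 CHO cells, MTT colorimetric growth read-out. Compound from a 2 mg/mL stock, tested from 100 μg/mL in 10-fold serial dilutions in complete medium (5 concentrations, lowest 0.01 μg/mL). Emetine reference. IC50 from nonlinear dose–response fitting; mean ± SEM, n = 3.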

Plasmodium berghei [7] = assay: Antimalarial activity against Plasmodium berghei infected in NMRI mouse assessed as host survival time at 30 mg/kg, po administered as a single dose 4 hrs post infection (reference value: 4 days)
Plasmodium berghei [8] = assay: Antimalarial activity against Plasmodium berghei infected in NMRI mouse assessed as reduction of parasitemia level at 30 mg/kg, po administered as single dose 4 hrs post infection (reference value: 2.76%); design: scale not given: the % may be the effect or the level left
Plasmodium falciparum [9] = assay: Resistance index, ratio of IC50 for chloroquine-resistant Plasmodium falciparum Dd2 to IC50 for chloroquine-sensitive Plasmodium falciparum D10; type: functional; outline: as §1
Plasmodium falciparum [10] = assay: Antimalarial activity against erythrocyte stages of chloroquine-resistant Plasmodium falciparum RSA11 infected in human erythrocytes by lactate dehydrogenase assay; type: functional, organism-based; outline: as §2
Plasmodium falciparum [11] = assay: Resistance index, ratio of IC50 for chloroquine-resistant Plasmodium falciparum RSA11 to IC50 for chloroquine-sensitive Plasmodium falciparum D10; type: functional; outline: as §1
Plasmodium berghei [12] = assay: Antimalarial activity against Plasmodium berghei infected in NMRI mouse assessed as parasitized red blood cells level at 100 mg/kg, po administered as single dose 4 hrs post infection measured on day 4 (reference value: 78%)
Plasmodium falciparum [13] = assay: Resistance index, ratio of IC50 for chloroquine-resistant Plasmodium falciparum W2 to IC50 for chloroquine-sensitive Plasmodium falciparum D10; type: functional; outline: as §1
Plasmodium berghei [14] = assay: Antimalarial activity against Plasmodium berghei infected in NMRI mouse assessed as parasitized red blood cells level at 30 mg/kg, po administered as single dose 4 hrs post infection measured on day 4 (reference value: 78%)
[15] = molecular target: T1, Chloroquine resistance transporter (Plasmodium falciparum) (UniProt Q9N623); assay: Inhibition of chloroquine-sensitive Plasmodium falciparum D10 chloroquine resistance transporter expressed in xenopus laevis oocytes assessed as inhibition of [3H]chloroquine uptake after 1 to 2 hrs; type: cell-based; settings: Oocyte
T1 sequence (whole entry): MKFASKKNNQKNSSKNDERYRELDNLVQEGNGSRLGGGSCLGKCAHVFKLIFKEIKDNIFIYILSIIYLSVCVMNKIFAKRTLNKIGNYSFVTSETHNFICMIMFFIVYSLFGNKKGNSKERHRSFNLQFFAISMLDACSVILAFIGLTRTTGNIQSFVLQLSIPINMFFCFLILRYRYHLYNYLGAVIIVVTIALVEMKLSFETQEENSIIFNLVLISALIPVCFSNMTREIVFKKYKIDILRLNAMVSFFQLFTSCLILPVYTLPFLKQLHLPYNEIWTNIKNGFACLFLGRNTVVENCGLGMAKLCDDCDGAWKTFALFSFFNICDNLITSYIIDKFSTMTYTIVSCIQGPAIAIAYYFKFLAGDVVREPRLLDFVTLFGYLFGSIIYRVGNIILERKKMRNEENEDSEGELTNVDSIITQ

[16] = molecular target: T2, Chloroquine resistance transporter (Plasmodium falciparum, UniProt Q9N623); assay: Inhibition of chloroquine-resistant Plasmodium falciparum Dd2 chloroquine resistance transporter expressed in xenopus laevis oocytes assessed as inhibition of [3H]chloroquine uptake after 1 to 2 hrs; type: cell-based, Oocyte
T2 sequence (Q9N623 whole entry): T1 sequence (whole entry)

[17] = Selectivity index, ratio of IC50 for CHO cells to IC50 for chloroquine-sensitive Plasmodium falciparum D10; type: toxicity, cell-based; settings: hamster, read-out: Ratio IC50
Outline: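 The D10 value came from parasite lactate dehydrogenase read-out on erythrocytic cultures, 10 two-fold dilutions from 100 ng/mL, with nonlinear dose–response fitting.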

Plasmodium berghei [18] = assay: Antimalarial activity against Plasmodium berghei infected in NMRI mouse assessed as host survival time at 100 mg/kg, po administered as a single dose 4 hrs post infection (reference value: 4 days)
Plasmodium falciparum [19] = assay: Antimalarial activity against erythrocyte stages of chloroquine-resistant Plasmodium falciparum Dd2 infected in human erythrocytes by lactate dehydrogenase assay; type: functional, organism-based; outline: as §2
Plasmodium falciparum [20] = assay: Antimalarial activity against erythrocyte stages of chloroquine-resistant Plasmodium falciparum W2 infected in human erythrocytes by lactate dehydrogenase assay; type: functional, organism-based; outline: as §2
Plasmodium berghei [21] = assay: Antimalarial activity against Plasmodium berghei infected in NMRI mouse assessed as reduction of parasitemia level at 100 mg/kg, po administered as single dose 4 hrs post infection (reference value: 0.16%); design: scale not given: the % may be the effect or the level left
Plasmodium berghei [22] = assay: Antimalarial activity against Plasmodium berghei infected in NMRI mouse assessed as host survival time at 100 mg/kg, po administered on day 0, 1 and 2 after postinfection (reference value: 4 days); type: functional
Outline: (§3)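 P. berghei in female NMRI mice (modified Peters 4-day test): 0.2 mL of donor blood diluted to 10^8 parasitized erythrocytes/mL given i.v. Oral dosing starts 4 h postinfection, with further daily doses at 24, 48 and 72 h by regimen. Groups of 3 treated and 5 untreated mice. Survival followed to day 30, and survivors are checked for parasitemia.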

Plasmodium berghei [23] = assay: Antimalarial activity against Plasmodium berghei infected in NMRI mouse assessed as host survival time at 30 mg/kg, po administered on day 0, 1 and 2 after postinfection (reference value: 4 days); type: functional; outline: as §3
Plasmodium berghei [24] = assay: Antimalarial activity against Plasmodium berghei infected in NMRI mouse assessed as parasitized red blood cells level at 30 mg/kg, po administered on day 0, 1 and 2 after postinfection measured on day 4 (reference value: 78%); type: functional
Plasmodium berghei [25] = assay: Antimalarial activity against Plasmodium berghei infected in NMRI mouse assessed as reduction of parasitemia level at 30 mg/kg, po administered on day 0, 1 and 2 after postinfection (reference value: 0.13%); type: functional; design: scale not given: the % may be the effect or the level left
Plasmodium berghei [26] = assay: Antimalarial activity against Plasmodium berghei infected in NMRI mouse assessed as parasitized red blood cells level at 100 mg/kg, po administered on day 0, 1 and 2 after postinfection measured on day 4 (reference value: 78%); type: functional
Plasmodium berghei [27] = assay: Antimalarial activity against Plasmodium berghei infected in NMRI mouse assessed as reduction of parasitemia level at 100 mg/kg, po administered on day 0, 1 and 2 after postinfection (reference value: 0.11%); type: functional; design: scale not given: the % may be the effect or the level left
Plasmodium berghei [28] = assay: Antimalarial activity against Plasmodium berghei infected in NMRI mouse assessed as parasitized red blood cells level at 30 mg/kg, po administered on day 0, 1, 2 and 3 after postinfection measured on day 4 (reference value: 78%); type: functional
Plasmodium berghei [29] = assay: Antimalarial activity against Plasmodium berghei infected in NMRI mouse assessed as host survival time at 100 mg/kg, po administered on day 0, 1, 2 and 3 after postinfection (reference value: 4 days); type: functional; outline: as §3
Plasmodium berghei [30] = assay: Antimalarial activity against Plasmodium berghei infected in NMRI mouse assessed as parasitized red blood cells level at 100 mg/kg, po administered on day 0, 1, 2 and 3 after postinfection measured on day 4 (reference value: 78%); type: functional
Plasmodium berghei [31] = assay: Antimalarial activity against Plasmodium berghei infected in NMRI mouse assessed as reduction of parasitemia level at 100 mg/kg, po administered on day 0, 1, 2 and 3 after postinfection (reference value: 0.12%); type: functional; design: scale not given: the % may be the effect or the level left
Plasmodium berghei [32] = assay: Antimalarial activity against Plasmodium berghei infected in NMRI mouse assessed as reduction of parasitemia level at 30 mg/kg, po administered on day 0, 1, 2 and 3 after postinfection (reference value: 0.38%); type: functional; design: scale not given: the % may be the effect or the level left
Plasmodium berghei [33] = assay: Antimalarial activity against Plasmodium berghei infected in NMRI mouse assessed as host survival time at 30 mg/kg, po administered on day 0, 1, 2 and 3 after postinfection (reference value: 4 days); type: functional; outline: as §3

Structure (SMILES)	IC50 [1] [equivalents]	Ratio IC50 (Plasmodium falciparum [2])	IC50 (Plasmodium falciparum [3])	IC50 (Plasmodium falciparum [4])	pKa [5]	pKa [6]	other results
CN(Cc1ccc(Cl)cc1)Cc1cccc(CNc2ccnc3cc(Cl)ccc23)c1	0.66	0.6	85 nM	138 nM	7.55	9.89	–
COc1ccc(CN(C)Cc2ccc(CNc3ccnc4cc(Cl)ccc34)cc2)cc1	1.44	0.7	88 nM	130 nM	7.44	9.7	–
CC[C@H]1CN2CCc3cc(OC)c(OC)cc3[C@@H]2C[C@@H]1C[C@H]1NCCc2cc(OC)c(OC)cc21 [EMETINE]	–	–	–	–	–	–	IC50 (CHO): 80 nM
CN(Cc1ccccc1)Cc1ccc(CNc2ccnc3cc(Cl)ccc23)cc1	0.32	0.9	25 nM	22 nM	7.56	9.9	Time (Plasmodium berghei [7]): 6.7 days; Activity (Plasmodium berghei [8]): 97%; Ratio IC50 (Plasmodium falciparum [9]): 1.2; IC50 (Plasmodium falciparum [10]): 38 nM; Ratio IC50 (Plasmodium falciparum [11]): 1.7; Activity (Plasmodium berghei [12]): 0.12%; IC50 (CHO): > 249000 nM; Ratio IC50 (Plasmodium falciparum [13]): 1; Activity (Plasmodium berghei [14]): 2.16%; inhibition [15]: Active; IC50 [16]: 69000 nM; selectivity ratio [17]: > 9220; Time (Plasmodium berghei [18]): 10 days; IC50 (Plasmodium falciparum [19]): 26 nM; IC50 (Plasmodium falciparum [20]): 23 nM; Activity (Plasmodium berghei [21]): 99.8%
CN(Cc1ccc(N(C)C)cc1)Cc1ccccc1CNc1ccnc2cc(Cl)ccc12	0.48	0.8	149 nM	178 nM	7.4	9.71	–
CN(Cc1ccc(CNc2ccnc3cc(Cl)ccc23)cc1)Cc1ccc(N(C)C)cc1	0.4	0.8	36 nM	47 nM	7.33	9.66	IC50 (CHO): > 225000 nM; selectivity ratio [17]: > 4790
CN(Cc1ccccc1)Cc1cccc(CNc2ccnc3cc(Cl)ccc23)c1	0.69	1	43 nM	41 nM	7.63	9.77	Time (Plasmodium berghei [22]): 30 days; IC50 (CHO): 70000 nM; Time (Plasmodium berghei [23]): 16.7 days; Activity (Plasmodium berghei [24]): 0.1%; Activity (Plasmodium berghei [25]): 99.9%; IC50 [16]: 36000 nM; Activity (Plasmodium berghei [26]): 0.09%; selectivity ratio [17]: 1270; Activity (Plasmodium berghei [27]): 99.9%
COc1ccc(CN(C)Cc2cccc(CNc3ccnc4cc(Cl)ccc34)c2)cc1	0.52	1.3	120 nM	91 nM	7.38	9.67	–
CN(Cc1ccccc1)Cc1ccccc1CNc1ccnc2cc(Cl)ccc12	1.1	0.9	122 nM	140 nM	7.57	9.85	Activity (Plasmodium berghei [28]): 0.3%; Time (Plasmodium berghei [29]): 30 days; Activity (Plasmodium berghei [30]): 0.09%; Activity (Plasmodium berghei [31]): 99.9%; IC50 [16]: 58000 nM; Activity (Plasmodium berghei [32]): 99.6%; Time (Plasmodium berghei [33]): 20.7 days
CN(Cc1ccc(Cl)cc1)Cc1ccccc1CNc1ccnc2cc(Cl)ccc12	1.4	–	1130 nM	–	7.44	9.6	–
CCN(CC)CCCC(C)Nc1ccnc2cc(Cl)ccc12 (stereo not given) [CHLOROQUINE]	1.9	–	–	–	–	–	inhibition [15]: Active
CN(Cc1ccc(Cl)cc1)Cc1ccc(CNc2ccnc3cc(Cl)ccc23)cc1	0.34	–	> 10 µg/mL	> 0.1 µg/mL	7.44	9.74	–
COc1ccc(CN(C)Cc2ccccc2CNc2ccnc3cc(Cl)ccc23)cc1	0.46	0.8	134 nM	175 nM	7.47	9.85	–
CN(Cc1ccc(N(C)C)cc1)Cc1cccc(CNc2ccnc3cc(Cl)ccc23)c1	0.5	–	281 nM	> 0.1 µg/mL	7.36	9.67	–
